Assay outcomes as filed in PubChem.
S1P4 ag – S1P4 receptor agonists, primary screen, cell-based. 220,000 tested, 0.35% active. activation, % at 4.98 µM. Sphingosine 1-phosphate receptor 4 (Homo sapiens), O95977. S1P4-expressing cell line, agonist reporter assay; in the data active = activation above about 11%
S1P4 antagonist – S1P4 receptor antagonists, primary screen, cell-based; Sphingosine 1-phosphate receptor 4 (Homo sapiens), O95977; S1P4-expressing cells, antagonist mode, reporter read-out; inhibition, % at 4.98 µM; 220,000 tested, 0.26% active; AID 1510, 2009; in the data active = inhibition above about 29%
S1P3 antagonist – S1P3 receptor antagonists, primary screen, cell-based | 170,000 tested, 0.27% active | inhibition, % at 4.98 µM | AID 485, 2006 | CHO S1P3 NFAT-BLA reporter, FRET fluorescence, antagonist mode;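 active = inhibition above the plate cutoff, the mean inhibition of test wells on that plate plus 3 SD, cut at about 28% in these data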;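 also: cells challenged with S1P at its EC80 of 0.8 µM; blue over green emission ratio from cleaved BLA substrate after 4 h stimulation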
Target sequence (Q99500 whole entry, looked up): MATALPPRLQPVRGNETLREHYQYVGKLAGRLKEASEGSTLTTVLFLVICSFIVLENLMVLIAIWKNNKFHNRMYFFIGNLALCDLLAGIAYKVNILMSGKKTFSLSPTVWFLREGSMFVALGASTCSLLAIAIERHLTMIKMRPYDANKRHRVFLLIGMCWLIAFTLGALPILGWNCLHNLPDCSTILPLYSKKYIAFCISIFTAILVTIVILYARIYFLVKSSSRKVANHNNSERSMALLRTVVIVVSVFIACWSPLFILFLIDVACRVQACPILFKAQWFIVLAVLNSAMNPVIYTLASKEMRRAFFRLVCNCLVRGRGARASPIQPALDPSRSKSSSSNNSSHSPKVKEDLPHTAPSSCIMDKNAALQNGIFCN
Biofilm kill mix – clotrimazole potentiators killing C. albicans biofilm, primary screen, 4-compound mixtures | inhibition, % at 7.6 µM | AID 1242, 2008 | 120,000 tested, 0.02% active | C. albicans biofilm persisters + clotrimazole, fluorescence viability; primary screen in compound mixtures of four per well;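 also: compounds exposed to preformed 24 h biofilms for 48 h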
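Probe or stimulus – Clotrimazole 50 µg/mL co-treatment · System – C. albicans biofilms · Schedule – 24 h biofilm formation, then 48 h compound exposure, 37 °C · Evaluation – percent inhibition of biofilm viability · Technique – 2-h Alamar Blue fluorescence, 535/590 nm excitation/emission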
Pf gamet viab – late stage P. falciparum gametocyte viability inhibitors, primary screen, ATP luminescence, HTS; inhibition, % at 10.9 µM; P. falciparum stage V gametocytes, 24 h; AID 743093, 2013; 150,000 tested, 0.065% active;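 active = inhibition above the mean plus 3 SD of compounds within the control limits, set per campaign, cut at about 38% in these data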
A number is an active result. A selection: hits, their analogues and other compounds. The true share with any hit is near 0.77%.

How did COCCn1c(COc2ccc(Cl)cc2)nnc1SCC(N)=O do in these assays?
S1P4 ag: inactive; S1P4 antagonist: inactive; S1P3 antagonist: 62

How did Cc1sc(NC(=O)c2ccco2)c(CN2CCN(c3ccccn3)CC2)c1C do in these assays?
S1P4 ag: inactive; S1P4 antagonist: inactive; S1P3 antagonist: 64

How did CCOc1ccc(C2Oc3nc(SC)nnc3-c3ccccc3N2C(C)=O)cc1OC (stereo not given) do in these assays?
S1P4 ag: inactive; S1P4 antagonist: inactive; S1P3 antagonist: 54.7

Results for CCC(C)NC(=O)CS(=O)(=O)Cc1nc(-c2cccc(OC)c2)oc1C (stereo not given) ?
S1P4 ag: inactive; S1P4 antagonist: inactive; S1P3 antagonist: 85.4

How did CC(=O)N(c1ccccc1C)C1CCCC1 do in these assays?
S1P4 ag: inactive; S1P4 antagonist: inactive; S1P3 antagonist: inactive; Biofilm kill mix: inactive; Pf gamet viab: inactive

Results for CN1C(=O)c2cccc(NC(=O)CCc3ccccc3)c2C1=O ?
S1P4 ag: inactive; S1P4 antagonist: inactive; S1P3 antagonist: 92

Results for CCOC(=O)c1ccc(N2CSC3=C(C#N)C(c4cccs4)CC(=O)N3C2)cc1 (stereo not given) ?
S1P4 ag: inactive; S1P4 antagonist: inactive; S1P3 antagonist: 96

What do the screens show for `CCn1c(SCc2ccc(Cl)cc2Cl)nc2nc3c(cc2c1=O)CCCC3`?
S1P4 ag: inactive; S1P4 antagonist: inactive

How did CN1C2C=C(N(CCc3c[nH]c4ccccc34)C(=O)c3ccc(Cl)cc3)CC1CC2 (stereo not given) do in these assays?
S1P4 ag: inactive; S1P4 antagonist: inactive

How did COc1ccc(S(=O)(=O)NC(CC(=O)NCCc2ccc(OC)c(OC)c2)c2ccco2)cc1 (stereo not given) do in these assays?
S1P4 ag: inactive; S1P4 antagonist: inactive; S1P3 antagonist: 94; Pf gamet viab: inactive

What do the screens show for `COc1ccccc1NCc1nnc(-c2ccccc2)o1`?
Pf gamet viab: inactive

How did CCc1c(C(=O)Nc2ccc(OC)cc2)[nH]c(C)c1C(C)=O do in these assays?
S1P4 ag: inactive; S1P4 antagonist: inactive; S1P3 antagonist: inactive; Pf gamet viab: inactive

What do the screens show for `COc1ccc(NC(=O)CSc2nnc(C3CCCCC3)n2N)cc1`?
S1P4 ag: inactive; S1P4 antagonist: inactive; S1P3 antagonist: inactive; Biofilm kill mix: inactive; Pf gamet viab: inactive

What do the screens show for `CC(=O)NC(CCS(C)(=O)=O)C(=O)Nc1ccc(Oc2ccccc2)cc1` (stereo not given)?
S1P4 ag: inactive; S1P4 antagonist: inactive; S1P3 antagonist: inactive

What do the screens show for `C#CC(=O)N(c1cccc(OC)c1)C(C(=O)NC1CCCC1)c1cccs1` (stereo not given)?
S1P4 ag: inactive; S1P4 antagonist: 30

How did COc1cccc(NS(=O)(=O)c2ccc(OC)c(OC)c2)c1 do in these assays?
S1P4 ag: inactive; S1P4 antagonist: inactive; S1P3 antagonist: 63; Pf gamet viab: inactive

Results for NC(=O)c1sc2nccc(Nc3ccccc3)c2c1N ?
S1P4 ag: inactive; S1P4 antagonist: inactive; S1P3 antagonist: 72; Pf gamet viab: inactive

What do the screens show for `CCn1cc(C(=O)N2CCn3c(nc4ccccc43)C2)c(=O)c2ccc(C)nc21`?
S1P4 ag: inactive; S1P4 antagonist: inactive; S1P3 antagonist: 68.3

Results for O=C(Nc1ccc(OCc2ccccc2Cl)cc1)c1cccnc1 ?
Pf gamet viab: inactive

Results for CN(c1ccc(C(=O)NCCCn2ccnc2)cc1)S(C)(=O)=O ?
Pf gamet viab: inactive

Results for COc1cc2c(cc1OC)C(c1cccs1)N(C(=S)NC(C)C)CC2 (stereo not given) ?
S1P4 ag: inactive; S1P4 antagonist: inactive; S1P3 antagonist: inactive; Biofilm kill mix: inactive; Pf gamet viab: inactive

What do the screens show for `CC(NC(=O)CCc1nnc(CCCc2ccccc2)o1)c1ccccc1` (stereo not given)?
S1P4 ag: inactive; S1P4 antagonist: inactive; S1P3 antagonist: inactive; Biofilm kill mix: inactive; Pf gamet viab: 50

Results for COc1ccc(C(=O)Nc2sc3c(c2C#N)CCN(C(C)=O)C3)cc1 ?
S1P4 ag: inactive; S1P4 antagonist: inactive; S1P3 antagonist: inactive; Biofilm kill mix: inactive; Pf gamet viab: inactive

How did COc1ccc(C)cc1NC(=O)c1cnc2scc(C)n2c1=O do in these assays?
S1P4 ag: inactive; S1P4 antagonist: inactive; S1P3 antagonist: inactive

Results for COc1cc(OC)cc(C(=O)NCCCCc2ccccc2)c1 ?
Pf gamet viab: inactive

Results for CCc1c(C(=O)Nc2cc(C)ccc2OC)[nH]c(C)c1C(C)=O ?
S1P4 ag: inactive; S1P4 antagonist: inactive; S1P3 antagonist: 58

Results for O=S(=O)(O)c1nc2ccccc2[nH]1 ?
S1P4 ag: inactive; S1P4 antagonist: inactive; S1P3 antagonist: inactive; Biofilm kill mix: inactive; Pf gamet viab: inactive

Results for CC(=O)c1sc(NC(=O)C2(F)C(F)(F)C(F)(F)C(F)(F)C(F)(F)C2(F)F)nc1C ?
S1P4 ag: inactive; S1P4 antagonist: inactive; S1P3 antagonist: 76; Pf gamet viab: inactive

Results for CSC1=NCCN1C(=O)c1ccc(S(=O)(=O)N2CCCC2)cc1 ?
S1P4 ag: inactive; S1P4 antagonist: inactive; S1P3 antagonist: inactive

What do the screens show for `C/C(CCc1ccccc1)=N/NC(=O)C(=O)NC(C)c1ccccc1` (stereo not given)?
S1P4 ag: inactive; S1P4 antagonist: inactive; S1P3 antagonist: inactive; Biofilm kill mix: inactive

Results for COc1ccc(N=C2S/C(=C\c3ccc(OCC(=O)O)cc3)C(=O)N2CCc2c[nH]c3ccccc23)cc1 ?
S1P4 ag: inactive; S1P4 antagonist: inactive; S1P3 antagonist: inactive; Biofilm kill mix: inactive; Pf gamet viab: inactive

What do the screens show for `CC(CNC(=O)c1ccccc1Cl)c1ccccc1` (stereo not given)?
Pf gamet viab: inactive

What do the screens show for `OCCN1CCN(c2ncnc3ccc(Br)cc23)CC1`?
S1P4 ag: inactive; S1P4 antagonist: inactive; S1P3 antagonist: 102

What do the screens show for `N#Cc1c(/N=C/c2cccs2)sc2c1CCCCC2`?
S1P4 ag: inactive; S1P4 antagonist: inactive; S1P3 antagonist: 57; Pf gamet viab: inactive

What do the screens show for `OC(CN1C2=NCCCN2c2ccccc21)c1ccc(Cl)cc1` (stereo not given)?
S1P4 ag: inactive; S1P4 antagonist: inactive; S1P3 antagonist: 82.5

What do the screens show for `Cc1c(Cl)cccc1NC(=O)C1NC(=O)CC1c1ccccc1` (stereo not given)?
S1P4 ag: inactive; S1P4 antagonist: inactive

How did CCOC(=O)c1csc(-c2snnc2C)n1 do in these assays?
S1P4 ag: inactive; S1P4 antagonist: inactive; S1P3 antagonist: inactive; Biofilm kill mix: inactive; Pf gamet viab: inactive

What do the screens show for `COc1ccc(CCN(C(=O)c2ccccc2)C2=CC3CCC(C2)N3C)cc1OC` (stereo not given)?
S1P4 ag: inactive; S1P4 antagonist: inactive; S1P3 antagonist: 85
